PKA-R1A activ – PKA-R1A complex activation | PKA-R1A dissociation, Cy5-IP20 fluorescence polarization; scaled: DMSO 0%, 113 µM cGMP 100% | activation, % at 11.4 µM | 340,000 tested, 0.083% active | P00514+P68181;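 active = percent activation above the mean of all tested compounds plus 3 SD, cut at about 19% in these data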;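 note: higher means more PKAc released from R1A so a rise in polarization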
Tn7 DDE FP – disrupts Tn7 cyclic peptide binding to fibrin D-Dimer-E complex; P02675; FP displacement of FITC-Tn7 peptide from fibrin DD(E); 0% = median of compound wells per plate; inhibition, % at 8.3 µM; 370,000 tested, 0.13% active; AID 720508;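 active = inhibition above the mean of compounds falling within the control limits plus 3 SD of them, cut at about 14% in these data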;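 note: 0% = plate median of compound wells and 100% = 10 µM Aha-Tn7 peptide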
Target sequence (P02675 whole entry, looked up): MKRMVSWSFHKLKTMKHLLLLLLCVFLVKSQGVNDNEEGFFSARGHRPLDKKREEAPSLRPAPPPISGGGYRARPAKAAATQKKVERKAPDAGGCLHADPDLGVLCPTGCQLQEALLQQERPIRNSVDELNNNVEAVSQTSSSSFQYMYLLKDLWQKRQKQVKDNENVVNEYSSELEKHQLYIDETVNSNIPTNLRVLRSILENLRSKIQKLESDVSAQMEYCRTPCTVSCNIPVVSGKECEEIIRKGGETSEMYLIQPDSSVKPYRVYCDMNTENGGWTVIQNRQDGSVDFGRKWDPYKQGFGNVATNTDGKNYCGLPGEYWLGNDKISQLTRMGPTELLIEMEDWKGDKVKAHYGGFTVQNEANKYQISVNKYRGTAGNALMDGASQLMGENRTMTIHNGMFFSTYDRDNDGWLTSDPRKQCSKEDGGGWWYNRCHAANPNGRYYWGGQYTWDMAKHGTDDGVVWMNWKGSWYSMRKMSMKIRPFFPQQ
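Test system: human clot-derived fibrin DD(E) complex / Quantity: 2 µM final DD(E) protein / Incubation: 10 min plus 3 h, room temperature / Measured by: fluorescence polarization / Benchmarks: high control of 10 µM Aha-Tn7 peptide / Replicates: singlicate testing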
PKA-R2B act – activates the human PKA-R2B holoenzyme complex; 340,000 tested, 0.079% active; PKA-R2B holoenzyme dissociation, Cy5-IP20 fluorescence polarization; R2B truncated from residue 108, S112A mutant; 0% DMSO only, 100% 113 µM cGMP; activation, % at 11.4 µM; AID 504700; P22694+P31323;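 active = activation above a cutoff set at the mean over all compounds plus 3 SD, cut at about 18% in these data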;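 note: higher means more holoenzyme dissociation and a rise in polarization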
Neddyl block – blocks human cullin neddylation; 360,000 tested, 0.58% active; P61081+Q13564; AID 651699; TR-FRET cullin neddylation, biochemical; inhibition, % at 25 µM; in the data active = inhibition above about 36%
Tn6 DDE FP – DD(E)-Tn6 binding inhibition, primary FP screen. Fibrin DD(E) TRITC-Tn6 fluorescence polarization displacement. inhibition, % at 8.3 µM. 370,000 tested, 0.21% active. AID 720509;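 active = inhibition above a per-campaign cutoff: mean of compounds within control limits plus 3 SD, cut at about 15% in these data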;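 note: 0% = median of all compound wells on the plate and 100% = blocking peptide control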
DDE Tn6 FP ctr – counter-screen for inhibitors of Tn6 peptide binding to fibrin DD(E); shares compounds with Tn6 DDE FP; TRITC-Tn6 fluorescence polarization displacement; 0% = median of compound wells, not DMSO; inhibition, % at 8.3 µM; 680 tested, 2% active; AID 720621;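 active = inhibition above the mean of test compounds lying between the control limits plus 3 SD of those, cut at about 14% in these data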;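 note: 0% = median of compound wells and 100% = wells with Aha-Tn7 blocking peptide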
Tn6 DDE conf – DD(E)-Tn6 binding inhibition, FP confirmation. FP displacement of TRITC-Tn6 peptide from DD(E); 0% = per-plate median of test wells. shares compounds with Tn6 DDE FP. inhibition, % at 8.3 µM. AID 720631. 680 tested, 10% active;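 active = inhibition above the mean of compounds lying within the control limits plus 3 SD, cut at about 16% in these data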;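 note: 100% = high control wells holding a competing inhibitor peptide at 10 µM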
The depositor's hits bear a star; nt = no result given; ! = not active in a repeat. Hits are enriched below; roughly 1% of the tested compounds scored in any of these assays.

SMILES | PKA-R1A activ | Tn7 DDE FP | PKA-R2B act | Neddyl block | Tn6 DDE FP | DDE Tn6 FP ctr | Tn6 DDE conf
CCCN1CCCCC(NC(C)=O)C1=O (stereo unspecified) | nt | 1 | nt | nt | -1 | nt | nt
COc1ccccc1N(CN1CCCC1=O)C(=O)c1ccccc1F | 8 | -1 | 8 | 4 | 3 | nt | nt
COc1ccc(CN2CN3Cc4cc(OC)ccc4C3CS2(=O)=O)cc1 (stereo unspecified) | nt | 0 | nt | nt | 0 | nt | nt
N#CCCCc1cn(-c2cccc(-c3noc4c3C(=O)N(CC(=O)N3CCOCC3)CC4)c2)nn1 | nt | -6 | nt | nt | 2 | nt | nt
CCOC(=O)c1ccc(-c2ccc(/C=C(\C#N)C(=O)NCC3CCCO3)o2)cc1 (stereo unspecified) | 5 | 6 | -11 | 39 | 18* | -5 | -9
Cc1cc2cc(CNC(=O)c3ccco3)ccc2n1C | -11 | -5 | 3 | -75 | 27* | 6 | 0
CC(=O)N1CCN(c2nc(CC(C)C)c3c(c2C#N)CCC3)CC1 | -8 | 10 | -12 | nt | -2 | nt | nt
CS(=O)(=O)c1cccc(C(=O)Nc2ccccc2Cc2ccccc2)c1 | 1 | -3 | -4 | 0 | 16* | 0 | -3
CCCCOC(=O)Cc1c(O)c2ccccc2[nH]c1=O | -2 | -4 | 3 | 23 | -4 | nt | nt
COc1cccc(NC(=O)c2ccccc2N2C(=O)C3C4C=CC(C5CC45)C3C2=O)c1 (stereo unspecified) | 1 | 6 | -8 | -2 | 0 | nt | nt
C#CCn1c(S(=O)(=O)Cc2ccc(C)cc2)nc(-c2ccccc2)c1-c1ccccc1 | -5 | 3 | -9 | -24 | -4 | nt | nt
NS(=O)(=O)c1ccc(N2CCN(C(=O)C3COc4ccccc4O3)CC2)nc1 (stereo unspecified) | -5 | 0 | 0 | 28 | 18* | 2 | -5
Cc1ccc(C2CCC3(CCC(=O)N3CCO)CC2)cc1 (stereo unspecified) | nt | 1 | nt | nt | 20*! | 7 | 3
CCn1c(=O)c(=O)[nH]c2cc(C(=O)NC3CCCc4ccccc43)ccc21 (stereo unspecified) | 6 | 10 | 0 | 14 | 18* | -1 | -2
Cc1ccc(C)c(Cn2nnc3c(=O)[nH]c(C4CCN(S(=O)(=O)c5ccc(S(=O)(=O)NC6CC6)cc5)CC4)nc32)c1 | -11 | -2 | -3 | 0 | 18* | 6 | 6
Oc1ccccc1C1CC(c2cccs2)=NC(c2cccc(Br)c2)N1 (stereo unspecified) | -2 | 6 | -1 | 26 | 105* | 6 | -6
COc1cccc(NC(=O)c2ccccc2N2C(=O)C3C4C=CC(C4)C3C2=O)c1 (stereo unspecified) | -2 | 2 | -2 | -1 | 16* | -2 | -4
Cc1ccc2c(c1)N(Cc1ccccn1)C(=O)C(C)O2 (stereo unspecified) | -4 | 5 | 0 | -9 | 17* | -5 | -9
CCOC(=O)CCCNC(=O)OC1CC2CC1[C@H]1CCCCN1[C@H]2C (stereo partly specified) | nt | 13 | nt | nt | 8 | nt | nt
Cc1c(CN2CCC(C(=O)Nc3ccc(Oc4ccccc4)nc3)CC2)cnn1C | -5 | -2 | -7 | 8 | 15* | 9 | 6
Cc1cc2ccccc2cc1CN1CCCCC1 | -1 | 5 | -11 | 1 | 16* | -4 | -4
COc1ccc(CC(=O)Nc2cccc(-c3cn4ccccc4n3)c2)cc1 | 2 | 3 | -7 | 38 | -6 | nt | nt
Cc1cc(C)c(OCCCn2ccnc2)c(C)c1 | -3 | 7 | -2 | -1 | 3 | nt | nt
Cc1nc2ccc(NC(=O)c3c(Cl)cccc3Cl)cc2c(=O)[nH]1 | nt | -9 | nt | nt | -2 | nt | nt
CC(C)(C)c1sc(N)nc1-c1ccccc1 | -6 | -4 | -1 | 2 | -10 | nt | nt
SMILES | PKA-R1A activ | Tn7 DDE FP | PKA-R2B act | Neddyl block | Tn6 DDE FP | DDE Tn6 FP ctr | Tn6 DDE conf
N#Cc1nc(-c2ccccc2F)oc1NCCc1ccccc1 | 2 | -9 | -2 | nt | -9 | nt | nt
Fc1ccc2nc(C3CCCCN3Cc3nc(CC4CC4)no3)[nH]c2c1 (stereo unspecified) | -8 | 1 | -11 | 3 | 16* | 2 | -5
CCN1CC=C2C(C1)C(c1ccc(Cl)s1)C(C#N)=C(N)C2(C#N)C#N (stereo unspecified) | -9 | 3 | -5 | 8 | 16* | -2 | -3
CCOC(=O)COc1nc(-c2ccco2)cc(-c2ccco2)c1C#N | nt | -5 | nt | nt | 5 | nt | nt
Cc1cc(C)nc(NC(=O)/C=C/c2ccccc2Cl)n1 | -5 | 0 | -3 | -12 | -2 | nt | nt
O=C(NCc1ccc(F)cc1)c1cccc2c1C(=O)c1ccc(N3CCC(N4CCCCC4)CC3)cc1S2(=O)=O | -4 | -13 | 0 | -40 | 0 | nt | nt
O=C1/C(=C\c2cc([N+](=O)[O-])ccc2O)SC(=S)N1Cc1ccc(Cl)cc1 | -8 | -12 | 6 | -61 | 17* | -24 | -1
O=C(N/N=C/c1cccc2ccccc12)c1cc2ccccc2o1 | -7 | 2 | -10 | 13 | -3 | nt | nt
O=[N+]([O-])c1ccccc1/C=C/C1Nc2cccc3cccc(c23)N1 | nt | -2 | nt | nt | -3 | nt | nt
COc1ccc(OC)c(C(=O)NC(CC(N)=O)c2ccc(NCCN3CCCC3)c([N+](=O)[O-])c2)c1 (stereo unspecified) | -6 | 4 | -1 | -20 | 16* | 4 | -5
O=C(C1CCN(S(=O)(=O)c2ccccc2)CC1)N1CCN(c2ccccc2)CC1 | -1 | 6 | -11 | 0 | 15* | -1 | -1
CC1CCN(S(=O)(=O)c2ccc(C(=O)Nc3nnc(C4CC4)o3)cc2)CC1 | -3 | 2 | -6 | -1 | 21* | -3 | -4
COCCCNc1ncnc2c1sc1nc(-c3ccco3)c3c(c12)CC(C)(C)OC3 | 3 | 6 | 4 | nt | 18* | -3 | -12
C=CCn1c(=N)c(C(=O)NCCCOC)cc2c(=O)n3cccc(C)c3nc21 | -12 | -4 | -4 | 32 | 0 | nt | nt
Cc1onc(-c2ccccc2Cl)c1C(=O)NCc1ccc2c(c1)cc(C)n2C | -14 | -2 | -4 | -74 | 22* | 3 | 1
O=c1oc(-c2ccccc2)cc2ccccc12 | nt | 3 | nt | 36 | 2 | nt | nt

Source: PubChem BioAssay
